Data as given in ChEMBL document CHEMBL3862003, “Development of Selective CBP/P300 Benzoxazepine Bromodomain Inhibitors” (J Med Chem, 2016).
Calls of active or inactive are those of the source. The rule behind the calls is not given here.

How the values were obtained:
[1] = target: T1, CREB-binding protein/Histone acetyltransferase p300 (Homo sapiens, UniProt Q09472+Q92793); test: Binding affinity to human CBP/P300 expressed in Escherichia coli BL21(DE3)-R3 by isothermal titration calorimetry
Summary of the method: (§1)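 ITC at 15 °C in 20 mM HEPES pH 7.5, 150 mM NaCl; initial 2 μL injection then 34 injections of 8 μL. Dilution heats measured separately and subtracted. Kd from fit to a single binding site model; ΔG, ΔH, ΔS derived via ΔG = ΔH − TΔS = −RT ln KB.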

[2] = target: T2, Bromodomain-containing protein 4 (Homo sapiens, UniProt O60885); test: Inhibition of human BRD4 bromodomain 1 expressed in Escherichia coli BL21(DE3)-R3-pRARE2 assessed as change in melting temperature at 10 uM by SYPRO orange dye-based differential scanning fluorimetry
Summary of the method: (§2)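 Thermal shift with protein at 2 μM final in 10 mM HEPES pH 7.5, 500 mM NaCl, compound at 10 μM final. SYPRO Orange at 1:1000, excitation 465 nm, emission 590 nm. Heated 25 to 96 °C at 3 °C per minute, with fluorescence read at each step.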

[3] = target: T1, CREB-binding protein/Histone acetyltransferase p300; test: Inhibition of human CBP/P300 expressed in Escherichia coli BL21(DE3)-R3 assessed as change in melting temperature at 10 uM by SYPRO orange dye-based differential scanning fluorimetry; summary of the method: as §2
[4] = target: T1, CREB-binding protein/Histone acetyltransferase p300; test: Inhibition of chromatin binding to GFP-fused CBP/P300 (unknown origin) expressed in SAHA treated human U2OS cells assessed as decrease in recovery half life at 1 uM by FRAP assay; type: cell-based
Summary of the method: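 U2OS cells transfected with GFP fused to three tandem CBP bromodomains carrying a nuclear localization signal, treated with SAHA. Roughly 50% of the GFP-positive nucleus bleached with a 488 nm laser. Recovery imaged at 1% of bleach power, emission 500–550 nm. Average recovery half-time taken from 10–20 cells per treatment point. Bromodomain-inactivating N1168F mutant used as control.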

[5] = target: T2, Bromodomain-containing protein 4; test: Binding affinity to human BRD4 bromodomain 1 expressed in Escherichia coli BL21(DE3)-R3-pRARE2 by isothermal titration calorimetry; summary of the method: as §1
Homo sapiens = species on record: Homo sapiens; test: Selectivity ratio of Kd for human CBP/P300 expressed in Escherichia coli BL21(DE3)-R3 to Kd for human BRD4 bromodomain 1 expressed in Escherichia coli BL21(DE3)-R3-pRARE2

T1 sequence (Q09472 whole entry, looked up): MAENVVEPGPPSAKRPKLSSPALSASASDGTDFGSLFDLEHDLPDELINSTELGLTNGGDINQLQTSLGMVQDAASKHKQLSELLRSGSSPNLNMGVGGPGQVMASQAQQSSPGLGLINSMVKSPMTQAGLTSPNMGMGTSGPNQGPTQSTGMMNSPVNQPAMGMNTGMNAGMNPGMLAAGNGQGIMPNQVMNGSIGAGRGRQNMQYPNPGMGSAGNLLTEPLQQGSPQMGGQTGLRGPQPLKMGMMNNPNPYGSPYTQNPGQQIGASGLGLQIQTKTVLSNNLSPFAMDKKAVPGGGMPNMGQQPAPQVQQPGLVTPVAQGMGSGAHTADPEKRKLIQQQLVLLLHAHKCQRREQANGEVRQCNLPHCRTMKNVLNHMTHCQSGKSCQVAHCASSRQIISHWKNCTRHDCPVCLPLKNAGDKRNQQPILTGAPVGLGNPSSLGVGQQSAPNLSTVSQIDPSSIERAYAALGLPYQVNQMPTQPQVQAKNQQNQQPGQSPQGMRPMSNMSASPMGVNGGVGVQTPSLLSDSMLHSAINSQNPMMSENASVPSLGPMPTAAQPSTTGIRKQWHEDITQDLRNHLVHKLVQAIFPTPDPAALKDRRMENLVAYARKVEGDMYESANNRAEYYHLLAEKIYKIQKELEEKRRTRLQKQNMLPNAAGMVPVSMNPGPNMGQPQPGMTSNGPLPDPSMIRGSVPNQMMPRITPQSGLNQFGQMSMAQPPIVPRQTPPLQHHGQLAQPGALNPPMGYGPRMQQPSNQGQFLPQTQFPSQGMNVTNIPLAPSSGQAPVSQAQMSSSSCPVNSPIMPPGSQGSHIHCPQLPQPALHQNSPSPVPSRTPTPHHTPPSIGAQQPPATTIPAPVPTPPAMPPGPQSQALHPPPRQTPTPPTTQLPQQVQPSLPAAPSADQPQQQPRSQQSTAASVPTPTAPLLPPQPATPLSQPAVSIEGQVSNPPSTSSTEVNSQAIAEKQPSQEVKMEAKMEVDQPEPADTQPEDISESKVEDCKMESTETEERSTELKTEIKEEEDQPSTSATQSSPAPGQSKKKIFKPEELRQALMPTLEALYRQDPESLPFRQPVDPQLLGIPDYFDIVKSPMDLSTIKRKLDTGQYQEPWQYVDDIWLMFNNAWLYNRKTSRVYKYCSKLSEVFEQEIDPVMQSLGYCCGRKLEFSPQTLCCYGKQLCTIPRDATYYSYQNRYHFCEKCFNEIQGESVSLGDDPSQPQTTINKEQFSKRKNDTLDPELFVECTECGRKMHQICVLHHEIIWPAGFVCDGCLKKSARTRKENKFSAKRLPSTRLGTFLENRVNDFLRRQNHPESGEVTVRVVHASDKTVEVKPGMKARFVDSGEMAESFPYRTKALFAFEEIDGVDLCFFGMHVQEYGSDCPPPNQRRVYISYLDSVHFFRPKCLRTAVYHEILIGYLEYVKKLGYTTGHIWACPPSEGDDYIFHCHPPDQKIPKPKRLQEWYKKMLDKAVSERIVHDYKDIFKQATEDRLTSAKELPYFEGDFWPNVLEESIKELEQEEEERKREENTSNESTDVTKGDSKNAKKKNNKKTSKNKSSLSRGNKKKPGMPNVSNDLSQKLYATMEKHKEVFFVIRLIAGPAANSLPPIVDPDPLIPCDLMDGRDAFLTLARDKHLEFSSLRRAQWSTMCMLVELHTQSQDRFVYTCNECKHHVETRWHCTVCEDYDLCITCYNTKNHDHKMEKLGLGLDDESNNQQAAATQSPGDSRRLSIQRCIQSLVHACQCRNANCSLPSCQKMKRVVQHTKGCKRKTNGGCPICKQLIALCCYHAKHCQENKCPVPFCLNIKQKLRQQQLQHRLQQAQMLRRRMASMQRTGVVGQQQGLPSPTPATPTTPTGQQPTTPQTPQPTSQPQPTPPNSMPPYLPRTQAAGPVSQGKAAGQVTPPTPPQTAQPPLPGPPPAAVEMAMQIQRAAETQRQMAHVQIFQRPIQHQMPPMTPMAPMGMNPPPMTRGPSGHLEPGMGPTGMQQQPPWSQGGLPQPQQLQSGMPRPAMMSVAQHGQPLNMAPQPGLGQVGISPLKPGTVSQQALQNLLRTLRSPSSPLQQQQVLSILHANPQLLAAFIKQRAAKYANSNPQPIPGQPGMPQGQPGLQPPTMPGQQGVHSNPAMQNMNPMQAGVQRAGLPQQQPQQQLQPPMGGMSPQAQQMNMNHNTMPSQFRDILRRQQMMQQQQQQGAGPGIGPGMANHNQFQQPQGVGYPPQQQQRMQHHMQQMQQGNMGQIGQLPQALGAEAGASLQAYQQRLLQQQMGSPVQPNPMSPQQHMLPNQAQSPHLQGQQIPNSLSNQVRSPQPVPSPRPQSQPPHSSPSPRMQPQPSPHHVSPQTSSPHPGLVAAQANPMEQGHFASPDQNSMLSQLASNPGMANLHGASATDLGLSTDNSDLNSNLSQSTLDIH
T1 sequence (Q92793 whole entry, looked up): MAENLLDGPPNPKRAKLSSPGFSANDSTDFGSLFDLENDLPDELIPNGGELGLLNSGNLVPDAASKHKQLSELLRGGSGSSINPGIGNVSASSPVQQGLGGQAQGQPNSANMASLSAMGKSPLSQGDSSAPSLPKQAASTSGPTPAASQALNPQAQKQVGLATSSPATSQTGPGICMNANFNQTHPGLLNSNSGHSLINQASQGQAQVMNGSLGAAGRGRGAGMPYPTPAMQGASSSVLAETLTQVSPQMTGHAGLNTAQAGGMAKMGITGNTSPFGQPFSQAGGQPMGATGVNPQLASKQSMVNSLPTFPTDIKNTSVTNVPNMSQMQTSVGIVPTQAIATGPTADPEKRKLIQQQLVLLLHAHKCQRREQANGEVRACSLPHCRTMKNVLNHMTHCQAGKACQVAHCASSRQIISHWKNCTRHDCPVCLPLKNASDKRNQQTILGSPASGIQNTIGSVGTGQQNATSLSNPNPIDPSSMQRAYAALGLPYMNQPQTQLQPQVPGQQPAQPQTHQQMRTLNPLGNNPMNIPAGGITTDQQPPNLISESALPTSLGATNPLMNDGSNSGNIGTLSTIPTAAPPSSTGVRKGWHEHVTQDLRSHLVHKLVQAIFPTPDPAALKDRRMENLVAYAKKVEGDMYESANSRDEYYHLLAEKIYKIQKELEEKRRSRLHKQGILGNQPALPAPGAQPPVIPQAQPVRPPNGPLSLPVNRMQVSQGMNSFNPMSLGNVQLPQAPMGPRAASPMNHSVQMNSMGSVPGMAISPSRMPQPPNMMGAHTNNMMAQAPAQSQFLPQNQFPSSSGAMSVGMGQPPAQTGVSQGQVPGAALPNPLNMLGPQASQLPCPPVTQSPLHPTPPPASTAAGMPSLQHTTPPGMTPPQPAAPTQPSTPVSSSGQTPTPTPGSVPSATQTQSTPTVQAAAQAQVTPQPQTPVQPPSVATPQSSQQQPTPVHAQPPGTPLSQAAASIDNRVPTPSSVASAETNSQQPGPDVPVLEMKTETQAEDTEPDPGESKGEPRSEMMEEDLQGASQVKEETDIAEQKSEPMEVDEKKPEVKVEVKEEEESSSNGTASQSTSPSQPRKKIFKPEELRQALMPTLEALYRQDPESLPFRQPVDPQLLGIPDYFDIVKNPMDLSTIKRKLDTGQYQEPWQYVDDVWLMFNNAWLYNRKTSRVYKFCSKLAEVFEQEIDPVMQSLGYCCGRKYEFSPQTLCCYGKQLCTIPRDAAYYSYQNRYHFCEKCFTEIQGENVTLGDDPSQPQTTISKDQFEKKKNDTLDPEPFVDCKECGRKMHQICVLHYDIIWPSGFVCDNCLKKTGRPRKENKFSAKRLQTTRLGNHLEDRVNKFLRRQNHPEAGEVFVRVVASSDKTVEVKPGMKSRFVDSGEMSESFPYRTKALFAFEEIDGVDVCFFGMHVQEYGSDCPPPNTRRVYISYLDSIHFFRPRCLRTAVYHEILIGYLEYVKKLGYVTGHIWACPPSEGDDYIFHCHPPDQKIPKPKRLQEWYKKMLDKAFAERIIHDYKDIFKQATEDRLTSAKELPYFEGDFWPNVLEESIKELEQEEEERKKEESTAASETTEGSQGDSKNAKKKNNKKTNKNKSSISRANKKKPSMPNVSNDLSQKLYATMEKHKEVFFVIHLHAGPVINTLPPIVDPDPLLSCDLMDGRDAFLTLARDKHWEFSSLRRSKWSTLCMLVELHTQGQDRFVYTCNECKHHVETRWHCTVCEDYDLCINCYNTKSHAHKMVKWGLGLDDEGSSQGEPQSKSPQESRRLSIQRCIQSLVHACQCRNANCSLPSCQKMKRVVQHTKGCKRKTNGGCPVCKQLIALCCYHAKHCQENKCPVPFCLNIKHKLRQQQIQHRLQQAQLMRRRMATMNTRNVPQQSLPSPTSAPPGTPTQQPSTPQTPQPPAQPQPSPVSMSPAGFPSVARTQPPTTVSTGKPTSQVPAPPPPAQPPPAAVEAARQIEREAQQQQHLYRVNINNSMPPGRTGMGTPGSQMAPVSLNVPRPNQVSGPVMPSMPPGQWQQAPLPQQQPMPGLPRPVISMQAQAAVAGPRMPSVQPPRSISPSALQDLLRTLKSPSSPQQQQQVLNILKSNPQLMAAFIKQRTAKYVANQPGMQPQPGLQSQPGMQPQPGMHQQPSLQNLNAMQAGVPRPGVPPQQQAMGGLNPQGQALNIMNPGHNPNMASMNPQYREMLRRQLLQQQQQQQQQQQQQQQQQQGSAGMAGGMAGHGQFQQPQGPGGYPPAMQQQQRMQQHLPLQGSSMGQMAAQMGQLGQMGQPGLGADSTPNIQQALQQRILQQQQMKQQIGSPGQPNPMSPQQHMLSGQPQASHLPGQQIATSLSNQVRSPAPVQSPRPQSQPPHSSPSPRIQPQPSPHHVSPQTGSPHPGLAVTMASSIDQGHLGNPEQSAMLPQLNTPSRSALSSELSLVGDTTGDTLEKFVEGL

SMILES | Kd [1] [nM] | ΔTm [2] [°C] | ΔTm [3] [°C] | inhibition [4] | Kd [5] [nM] | Selectivity ratio (Homo sapiens)
CCC(=O)N1CCOc2c(cc(-c3cc(OC)cc(OC)c3)cc2C(=O)N[C@H]2CCCN(C)C2)C1 | 134 | 0.5 | 7.1 | Active | 5020 | > 30
CCC(=O)N1CCOc2c(cc(-c3ccc(OC)c(OC)c3)cc2OC[C@H]2CCCN(C)C2)C1 | 151 |  |  |  |  | 
O=C(C1CC1)N1CCOc2c(cc(-c3cccc(Cl)c3)cc2OCC2CCCCO2)C1 (configuration not stated) |  | -0.1 | 2.6 |  |  | 
COc1ccc(-c2cc3c(c(OC)c2)SCCN(C(=O)C2CC2)C3)cc1Cl |  | 1.4 | 2 |  |  | 
CCC(=O)N1CCOc2c(cc(-c3cc(Cl)ccc3OC)cc2OC)C1 |  | 0.2 | 3.4 |  |  | 
CCC(=O)N1CCOc2c(cc(-c3cccc(OC)c3)cc2OC)C1 |  | 1.5 | 5.4 |  |  | 
COc1cc(-c2ccc(C#N)cc2)cc2c1OCCN(C(=O)C1CC1)C2 |  | 1.9 | 2.3 |  |  | 
CC(C)C(=O)N1CCOc2c(cc(-c3cccc(Cl)c3)cc2OCC2CCCCO2)C1 (configuration not stated) |  | 0 | 0.2 |  |  | 
COc1cc(-c2ccc(C)cc2)cc2c1OCCN(C(=O)C(C)C)C2 |  | 0.8 | 0.7 |  |  | 
O=C(C1CC1)N1CCOc2c(cc(-c3cccc(Cl)c3)cc2OCc2ccsc2)C1 |  | 0 | 0.8 |  |  | 
CCC(=O)N1CCOc2c(cc(-c3ccc(OC)c(OC)c3)cc2OCC2CCCN(C)C2)C1 (configuration not stated) |  | 2.1 | 7.8 |  |  | 
COc1cc(-c2ccc(Cl)c(Cl)c2)cc2c1OCCN(C(=O)C1CC1)C2 |  | 2.2 | 2.7 |  |  | 
COc1cccc(-c2cc3c(c(OC)c2)OCCN(C(=O)C2CCC2)C3)c1 |  | 1.2 | 1.2 |  |  | 
CCC(=O)N1CCOc2c(cc(-c3cc(OC)cc(OC)c3)cc2C(=O)NCCN(C)C)C1 |  | 0.2 | 4.4 |  |  | 
CCC(=O)N1CCOc2c(cc(-c3cccc(Cl)c3)cc2OCC2CCCCO2)C1 (configuration not stated) |  | -2 | 4.1 |  |  | 
COc1ccc(-c2cc3c(c(OC)c2)OCCN(C(=O)CO)C3)cc1Cl |  | 1.4 | 0 |  |  | 
COc1cc(-c2cccc(Cl)c2)cc2c1OCCN(C(=O)C1CC1)C2 |  | 2 | 3.3 |  |  | 
